Results from different studies.
In brackets after ≈: the same amount, converted by molar mass.

`Cn1nccc1-c1nc(N2CCC(c3ccccn3)C2)c2ccccc2n1` (stereo not shown) has an IC50 of 16400 nM (Trypanosoma cruzi; parasite growth, imaging; U2OS; intracellular, amastigote).
`COc1ccc(NC(=O)c2c(Nc3ccccc3)sc(C#N)c2NC(=O)CNc2ccc(Cl)cc2)cc1` gave a viability of 86.1% (HepG2; cell growth or viability, SRB; 10 nM, 48 h).
The MIC of `CCCCNC(=O)c1c(N)sc2c1CCN(CC)C2` is reported as greater than 300 µM (Mycobacterium tuberculosis; microbial growth, resazurin; H37RV; 7 days).
With `COc1ccc(NC(=O)c2c(Nc3ccccc3)sc(C(=O)NN=Cc3ccc(C)cc3)c2NC(C)=O)cc1` the viability was 68.2% (HepG2; cell growth or viability, SRB; 10 µM, 48 h).
The IC50 of `OC1(c2ccccc2)CCN(c2nc(-c3ccccn3)nc3ccccc23)C1` (stereo not shown) is reported as 3510 nM (Trypanosoma cruzi; parasite growth, imaging; U2OS; intracellular, amastigote).
`CCOC(=O)c1ccc(-n2c(C)cc(/C=C/c3ccc(OC)cc3)c(C#N)c2=O)cc1` gave a viability of 96% (HepG2; cell growth or viability, MTT; 6.25 µM, 24 h).
With `Oc1ccc(-c2nc(N3CCC(c4ccccn4)C3)c3ccccc3n2)cc1` (stereo not shown) the IC50 was 1130 nM (Trypanosoma cruzi; parasite growth, imaging; U2OS; intracellular, amastigote).
With `CCN1CCc2c(sc(NC(=O)c3cc(C(F)(F)F)cc(C(F)(F)F)c3)c2C(=O)NCc2ccc(C)cc2)C1` the MIC was 350 µM (≈ 199 µg/mL) (Mycobacterium tuberculosis; microbial growth, resazurin; H37RV).
The IC50 of `Fc1cccc(Nc2nc(-c3ccccn3)nc3ccccc23)c1` is reported as 1500 nM (Trypanosoma cruzi; parasite growth, imaging; U2OS; intracellular, amastigote).
With `Nc1sc(-c2ccccc2)cc1C(=O)NC12CC3CC(CC(C3)C1)C2` the MIC was greater than 200 µM (Mycobacterium tuberculosis; microbial growth, resazurin; H37RV).
With `COc1ccc(NC(=O)c2c(Nc3ccccc3)sc(C#N)c2NC(=O)CNc2ccccc2)cc1` the viability was 88.6% (HepG2; cell growth or viability, SRB; 1 µM, 48 h).
The MIC of `CCN1CCc2c(sc(N)c2C(=O)NCc2ccc(C)cc2)C1` is reported as greater than 300 µM (Mycobacterium tuberculosis; microbial growth, resazurin; H37RV).
The viability of `CCOC(=O)c1ccc(-n2c(C)cc(C)c(C#N)c2=O)cc1` is reported as 76.1% (HepG2; cell growth or viability, MTT; 12.5 µM, 24 h).
